In brackets after ≈: the same amount, converted by molar mass.
What was measured:
[1] = system: Plasmodium falciparum; assay: Antiplasmodial activity against chloroquine-sensitive Plasmodium falciparum 3D7 infected in human red blood cells assessed as growth inhibition by SYBR Green fluorescence assay; type: functional, organism-based, RBC; details: 3D7, Erythrocyte
Outline: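 P. falciparum 3D7 grown in 5% human red cells in RPMI 1640 (pH 7.3) with 0.5% Albumax II, hypoxanthine and gentamicin at 37°C under 1% O₂/3% CO₂. Growth measured by SYBR green fluorescence (ex 485/em 528 nm), with mefloquine as assay control. EC50 calculated.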

[2] = system: MRC5; assay: Antiproliferative activity against human MRC5 cells assessed as reduction in cell viability after 68 hrs by resazurin dye based fluorescence assay; details: MRC5, 68 h
Outline: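 MRC-5 fibroblasts plated overnight as monolayers, exposed to compound pre-diluted in MEM for 68 h. Resazurin then added (final 50 μM) for 3 h, fluorescence read at ex 528/em 590 nm. Signal converted to % inhibition against high- and no-inhibition controls. Plates accepted at Z' > 0.5.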

[3] = Intrinsic clearance in CD1 mouse liver microsomes at 0.5 uM in presence of NADPH incubated upto 30 mins by UPLC-MS/MS analysis; type: ADME, Microsome; details: 0.5 h
Outline: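 Compound at 0.5 μM incubated with female CD1 mouse, male Sprague-Dawley rat or pooled human liver microsomes (0.5 mg/mL, 50 mM potassium phosphate, pH 7.4). Reaction started with excess NADPH. Samples taken at 0-30 min, quenched in acetonitrile, analysed by UPLC-MS/MS. Verapamil used as control, single time course.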

[4] = Kinetic aqueous solubility of the compound by laser nephelometry; type: physicochemical; details: read-out: Kinetic_solubility
Outline: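 Kinetic solubility measured by laser nephelometry. DMSO serial dilutions diluted into water to give final 100–5 μg/mL at 1.0% DMSO. Read immediately, in triplicate aliquots.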

[5] = Permeability of the compound at 10 uM incubated for 5 hrs by UPLC-MS/MS analysis based PAMPA method; type: ADME; details: read-out: permeability
Outline: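 PAMPA run on a lipid-oil-lipid tri-layer filter at pH 7.4. Compound at 10 μM in PBS (DMSO ≤5%) in donor wells, PBS in acceptor wells, kept 5 h at room temperature. Both compartments quantified by UPLC-MS/MS. Data accepted only when recovery exceeded 70%.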

| CLH [3] | solubility kinetic [4] | Papp at 5 h, 10 µM [5] | Structure (SMILES) | EC50 [1] | EC50 [2] |
| --- | --- | --- | --- | --- | --- |
| – | – | – | O=C(NCCN1CCCC1)c1cc(NCCN2CCCCC2)nc2ccc(F)cc12 | 8.9 µM | 19 µM |
| – | – | – | Cc1ccc(-c2cc(C(=O)NCCN3CCCCC3)c3cc(Cl)ccc3n2)cc1 | 0.32 µM | 7 µM |
| 11 mL/min/g | 12 µM (≈ 4.92 µg/mL) | – | Cc1ccc(-c2cc(C(=O)NCCN3CCOCC3)c3cc(Cl)ccc3n2)cc1 | 3.6 µM | 26 µM |
| – | – | – | O=C(NCCN1CCCC1)c1cc(NCCN2CCOCC2)nc2ccc(F)cc12 | 0.19 µM | 50 µM |
| – | – | – | Cc1ccc(-c2cc(C(=O)NCCN(C)C)c3cc(Cl)ccc3n2)cc1 | 1.2 µM | 9 µM |
| 0.5 mL/min/g | 220 µM (≈ 100 µg/mL) | – | O=C(NCCN1CCCC1)c1cc(N2CCC(N3CCOCC3)CC2)nc2ccc(F)cc12 | 0.68 µM | 25 µM |
| – | – | – | Cc1ccc(-c2cc(C(=O)Nc3cccnc3)c3ccccc3n2)cc1 | 0.99 µM | > 50 µM |
| – | – | – | Cc1ccc(-c2cc(C(=O)Nc3cccnc3)c3cc(Cl)ccc3n2)cc1 | 0.29 µM | 21 µM |
| – | – | – | O=C(NCCN1CCCC1)c1cc(-c2ccc(N3CCOCC3)cc2)nc2ccc(F)cc12 | 0.6 µM | 17 µM |
| – | – | – | O=C(NCCN1CCCC1)c1cc(N2CCn3ccnc3C2)nc2ccc(F)cc12 | 5.8 µM | > 50 µM |
| – | – | 5.8 ×10⁻⁶ cm/s | O=C(NCCN1CCC(F)CC1)c1cc(NCCCN2CCOCC2)nc2ccc(F)cc12 | 0.9 µM | – |
| < 0.5 mL/min/g | > 210 µM | – | O=C(NCCN1CCOCC1)c1cc(-c2ccc(CN3CCOCC3)cc2)nc2ccc(F)cc12 | 0.012 µM | – |
| – | – | – | O=C(NCCN1CCCC1)c1cc(-c2cccc(CN3CCOCC3)c2)nc2ccc(F)cc12 | 11 µM | – |
| – | – | 9.4 ×10⁻⁶ cm/s | O=C(NCCN1CCC(F)(F)CC1)c1cc(NCCCN2CCOCC2)nc2ccc(F)cc12 | 15 µM | – |
| – | – | – | CN(C)c1ccc(-c2cc(C(=O)NCCN3CCCC3)c3cc(F)ccc3n2)cc1 | 0.81 µM | 10 µM |
| – | – | – | CN1CCN(c2cc(C(=O)NCCN3CCCC3)c3cc(F)ccc3n2)CC1 | 34 µM | 20 µM |
| 5.3 mL/min/g | 39 µM (≈ 16.3 µg/mL) | – | Cc1ccc(-c2cc(C(=O)Nc3cccnc3)c3cc(Br)ccc3n2)cc1 | 0.12 µM | 21 µM |
| 3.4 mL/min/g | 180 µM (≈ 67.9 µg/mL) | – | Cc1ccc(-c2cc(C(=O)NCCN3CCCC3)c3cc(F)ccc3n2)cc1 | 0.7 µM | 9 µM |
| – | – | 8.9 ×10⁻⁶ cm/s | O=C(NCCN1CCC(F)(F)C1)c1cc(NCCCN2CCOCC2)nc2ccc(F)cc12 | 18 µM | – |
| – | – | – | O=C(NCCN1CCCC1)c1cc(-c2ccc(C(=O)N3CCOCC3)cc2)nc2ccc(F)cc12 | 0.14 µM | > 50 µM |
| – | – | – | Cc1cc(Nc2cc(C(=O)NCCN3CCCC3)c3cc(F)ccc3n2)on1 | > 50 µM | > 50 µM |
| 1.1 mL/min/g | 262 µM (≈ 100 µg/mL) | – | Cc1ccc(-c2cc(C(=O)NCCCN(C)C)c3cc(Cl)ccc3n2)cc1 | 6.7 µM | 6 µM |
| – | – | 2.4 ×10⁻⁶ cm/s | O=C(NCCN1CCOCC1)c1cc(NCCCN2CCOCC2)nc2ccc(F)cc12 | 2.5 µM | – |
| – | – | – | O=C(NCCN1CCCC1)c1cc(NCCC2CCOCC2)nc2ccc(F)cc12 | 0.002 µM | > 50 µM |
| – | – | 12 ×10⁻⁶ cm/s | O=C(NCCN1CCCC(F)(F)C1)c1cc(NCCCN2CCOCC2)nc2ccc(F)cc12 | 36 µM | – |
| 2.3 mL/min/g | 210 µM (≈ 99.1 µg/mL) | – | O=C(NCCN1CCCC1)c1cc(N2CCC(N3CCOCC3)CC2)nc2ccc(Cl)cc12 | 0.15 µM | 13 µM |
| 2.1 mL/min/g | 13 µM (≈ 5.12 µg/mL) | – | Cc1ccc(-c2cc(C(=O)NCCN3CCCC3)c3cc(Cl)ccc3n2)cc1 | 0.44 µM | 7 µM |
| 8.6 mL/min/g | 36 µM (≈ 12.9 µg/mL) | – | Cc1ccc(-c2cc(C(=O)Nc3cccnc3)c3cc(F)ccc3n2)cc1 | 0.35 µM | 50 µM |
| – | – | – | Cc1ccc(-c2cc(C(=O)NCCN3CCN(C)CC3)c3cc(Cl)ccc3n2)cc1 | 3.3 µM | 8 µM |
